ChEMBL document CHEMBL1821567, “Synthesis and glycosidase inhibitory profiles of functionalised morpholines and oxazepanes” (Bioorg Med Chem, 2011)
Active and inactive are the calls of the source. No cut-off for these calls is given here.

Experiments:
[1] = target: T1, Beta-galactosidase/Glucosylceramidase (Bos taurus, UniProt Q58D55+Q2KHZ8); test: Inhibition of bovine liver beta-glucosidase/beta-galatosidase
T1 sequence (Q58D55 whole entry): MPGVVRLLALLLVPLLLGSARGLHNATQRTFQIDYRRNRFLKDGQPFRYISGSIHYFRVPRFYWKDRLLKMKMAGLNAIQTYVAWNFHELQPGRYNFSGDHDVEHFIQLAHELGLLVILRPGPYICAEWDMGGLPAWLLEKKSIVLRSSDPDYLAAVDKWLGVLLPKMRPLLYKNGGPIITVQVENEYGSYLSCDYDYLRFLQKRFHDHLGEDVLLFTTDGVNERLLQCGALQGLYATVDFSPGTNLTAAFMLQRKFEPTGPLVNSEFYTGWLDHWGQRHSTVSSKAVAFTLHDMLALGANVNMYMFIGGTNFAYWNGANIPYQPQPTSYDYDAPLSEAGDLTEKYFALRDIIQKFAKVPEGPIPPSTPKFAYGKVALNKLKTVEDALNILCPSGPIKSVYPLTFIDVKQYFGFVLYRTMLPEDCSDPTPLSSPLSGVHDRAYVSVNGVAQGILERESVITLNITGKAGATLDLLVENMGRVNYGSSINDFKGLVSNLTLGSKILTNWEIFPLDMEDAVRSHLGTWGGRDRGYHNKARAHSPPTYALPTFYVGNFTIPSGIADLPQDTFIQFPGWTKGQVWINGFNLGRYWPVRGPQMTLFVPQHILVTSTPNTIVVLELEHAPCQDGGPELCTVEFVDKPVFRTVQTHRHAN
T1 sequence (Q2KHZ8 whole entry): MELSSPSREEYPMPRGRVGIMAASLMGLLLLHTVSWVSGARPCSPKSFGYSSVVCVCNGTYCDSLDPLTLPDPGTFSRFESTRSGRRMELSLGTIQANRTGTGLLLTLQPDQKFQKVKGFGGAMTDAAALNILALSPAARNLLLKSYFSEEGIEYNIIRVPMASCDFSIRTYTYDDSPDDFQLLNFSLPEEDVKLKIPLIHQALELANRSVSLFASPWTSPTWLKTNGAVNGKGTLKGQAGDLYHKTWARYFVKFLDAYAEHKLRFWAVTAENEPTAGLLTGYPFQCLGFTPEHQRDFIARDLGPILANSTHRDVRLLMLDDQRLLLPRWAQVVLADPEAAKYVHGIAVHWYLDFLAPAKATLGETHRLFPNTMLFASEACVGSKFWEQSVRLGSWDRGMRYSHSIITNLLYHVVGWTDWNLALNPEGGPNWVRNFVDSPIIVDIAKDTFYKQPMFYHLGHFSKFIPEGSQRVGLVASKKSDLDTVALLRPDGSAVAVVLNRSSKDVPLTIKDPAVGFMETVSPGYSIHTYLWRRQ

[2] = Inhibition of lysosomal alpha-glucosidase
[3] = Inhibition of lysosomal beta-glucosidase; conditions: concentration not given here
Outline: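 Enzyme and test solution (or water for controls) were pre-incubated at 27 °C for 10–20 min. Substrate was then added and incubated at 27 °C for 10–20 min. The reaction was stopped with glycine solution and absorbance read at 405 nm. Wells were in triplicate with triplicate controls. Results are % inhibition at 1 mg/ml at optimal pH.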

[4] = Inhibition of lysosomal alpha-glucosidase
Saccharomyces cerevisiae = test: Inhibition of Saccharomyces cerevisiae alpha-D-glucosidase at 1 mg/ml after 10 to 20 mins
Outline: (§1)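 Enzyme was pre-incubated with test solution at 1 mg/ml, or dH2O for controls, for 10–20 min at 27 °C. Substrate was added and incubation continued for the same time at 27 °C. The reaction was stopped with glycine solution and read at 405 nm. Each sample and control ran in three wells at the enzyme's optimal pH. Values are % inhibition.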

[5] = system: Geobacillus stearothermophilus; test: Inhibition of Bacillus stearothermophilus alpha-D-glucosidase at 1 mg/ml after 10 to 20 mins; outline: as §1
Oryza sativa = test: Inhibition of rice alpha-D-glucosidase at 1 mg/ml after 10 to 20 mins; outline: as §1
Prunus = test: Inhibition of almond beta-D-glucosidase at 1 mg/ml after 10 to 20 mins; outline: as §1
Canavalia ensiformis = test: Inhibition of jack bean alpha-D-mannosidase at 1 mg/ml after 10 to 20 mins; outline: as §1
Cellulomonas fimi = test: Inhibition of Cellulomonas fimi beta-D-mannosidase at 1 mg/ml after 10 to 20 mins; outline: as §1
Bos taurus = species: Bos taurus; test: Inhibition of bovine kidney N-acetyl-beta-D-glucosaminidase at 1 mg/ml after 10 to 20 mins; outline: as §1
[6] = target: Alpha-galactosidase (Coffea arabica) (UniProt Q42656); test: Inhibition of green coffee beans alpha-D-galactosidase at 1 mg/ml after 10 to 20 mins; outline: as §1
Alpha-galactosidase (Coffea arabica), sequence (Q42656 16-378 limits assumed): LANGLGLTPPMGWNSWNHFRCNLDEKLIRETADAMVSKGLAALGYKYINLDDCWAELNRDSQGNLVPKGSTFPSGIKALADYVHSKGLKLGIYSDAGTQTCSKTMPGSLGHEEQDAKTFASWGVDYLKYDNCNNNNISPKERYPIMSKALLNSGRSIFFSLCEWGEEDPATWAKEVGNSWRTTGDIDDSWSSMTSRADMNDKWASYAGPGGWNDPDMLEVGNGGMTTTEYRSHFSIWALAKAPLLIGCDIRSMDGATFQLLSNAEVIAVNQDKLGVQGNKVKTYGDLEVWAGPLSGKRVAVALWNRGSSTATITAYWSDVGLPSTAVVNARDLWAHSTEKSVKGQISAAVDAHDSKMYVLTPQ

[7] = target: T2, Beta-galactosidase (Bos taurus) (UniProt Q58D55); test: Inhibition of bovine kidney beta-D-galactosidase at 1 mg/ml after 10 to 20 mins; outline: as §1
T2 sequence (whole entry): T1 sequence (Q58D55 whole entry)

Penicillium decumbens = test: Inhibition of Penicillium decumbens naringinase at 1 mg/ml after 10 to 20 mins; outline: as §1
Beta-galactosidase = target: T3, Beta-galactosidase (Bos taurus, UniProt Q58D55); test: Inhibition of bovine kidney beta-D-galactosidase after 10 to 20 mins
T3 sequence (Q58D55 whole entry): T1 sequence (Q58D55 whole entry)
Outline: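 Bovine kidney β-D-galactosidase was pre-incubated with test solution, or dH2O for controls, for 10–20 min at 27 °C. Substrate was added for a further 10–20 min at 27 °C, then glycine solution, and absorbance at 405 nm. Wells were run in triplicate. Ki and inhibition mode came from Lineweaver–Burk double-reciprocal slopes.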

[8] = target: T4, Lysosomal acid glucosylceramidase (Homo sapiens, UniProt P04062); test: Uncompetitive inhibition of human beta-glucosidase by Michaelis-Menten kinetics analysis
T4 sequence (P04062 whole entry): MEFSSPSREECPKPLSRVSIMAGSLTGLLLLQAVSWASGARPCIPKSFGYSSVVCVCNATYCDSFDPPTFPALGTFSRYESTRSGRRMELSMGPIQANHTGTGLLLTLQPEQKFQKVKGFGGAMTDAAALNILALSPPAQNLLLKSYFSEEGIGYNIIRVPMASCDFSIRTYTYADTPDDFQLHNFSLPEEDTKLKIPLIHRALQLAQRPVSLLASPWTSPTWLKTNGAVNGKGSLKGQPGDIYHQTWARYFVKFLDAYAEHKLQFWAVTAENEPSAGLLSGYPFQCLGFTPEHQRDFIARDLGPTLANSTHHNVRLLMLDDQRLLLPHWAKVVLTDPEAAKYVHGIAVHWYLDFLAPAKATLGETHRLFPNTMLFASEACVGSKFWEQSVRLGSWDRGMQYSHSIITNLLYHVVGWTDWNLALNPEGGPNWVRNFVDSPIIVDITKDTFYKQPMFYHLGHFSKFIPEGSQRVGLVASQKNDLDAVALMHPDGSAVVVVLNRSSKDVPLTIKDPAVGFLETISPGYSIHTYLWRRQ

Compound | Ki [1] [µM] | inhibition (Saccharomyces cerevisiae) | inhibition [5] | inhibition (Oryza sativa) | inhibition (Prunus) | inhibition (Canavalia ensiformis) | inhibition (Cellulomonas fimi) | inhibition (Bos taurus) | inhibition [6] | inhibition [7] | inhibition (Penicillium decumbens) | further results
O=C(Nc1ccccc1)N1[C@@H]2OC[C@]1(O)[C@@H](O)[C@H](O)[C@H]2O | 30 | – | – | – | – | – | – | – | – | – | – | –
O[C@@H]1[C@@H](O)[C@H](O)[C@@]2(O)CO[C@H]1N2C(=S)Nc1ccccc1 | 2.5 | – | – | – | – | – | – | – | – | – | – | –
O[C@@H]1[C@@H](O)[C@H](O)[C@@]2(O)CO[C@H]1N2 | 45 | – | – | – | – | – | – | – | – | – | – | –
O[C@H]1[C@H](O)[C@@H](O)CN2CC[C@H](O)[C@H]12 [CASTANOSPERMINE] | – | – | – | – | – | – | – | – | – | – | – | Ki [2]: 0.1 µM; inhibition ([2]; concentration not given here): 100%; inhibition [3]: 96%; Ki [4]: 0.1 µM
CCCCCCCCN1C[C@@H](CO)O[C@H](OC)C1 | – | inactive | inactive | inactive | inactive | inactive | 6% | inactive | inactive | 51% | inactive | IC50 (Beta-galactosidase): 55.1 µM
OCCN1CCOCC1 | – | – | – | – | – | – | – | – | – | – | – | Ki [8]: 620 µM
COC(=O)C(C)N1C[C@@H](CO)O[C@H](OC)[C@H](O)C1 (stereo partly specified) | – | inactive | inactive | inactive | inactive | inactive | inactive | inactive | inactive | inactive | inactive | –
CO[C@@H]1CN(C[C@H]2O[C@H](OC)[C@H](O)[C@@H](O)[C@@H]2O)C[C@@H](CO)O1 | – | 77% | 66% | inactive | 28% | inactive | 33% | 11% | 31% | 50% | 11% | –
O[C@@H]1[C@H](O)[C@H](O)[C@@]2(O)CO[C@H]1N2C(=S)Nc1ccccc1 | 750 | – | – | – | – | – | – | – | – | – | – | –
O=C(Nc1ccccc1)N1[C@@H]2OC[C@]1(O)[C@@H](O)[C@@H](O)[C@H]2O | 68 | – | – | – | – | – | – | – | – | – | – | –
